Test [1] concerns Candida albicans. Put plainly: Antifungal activity against Candida albicans assessed as macroscopically visible colonies after 48 and 72 hrs by standard agar dilution method. The format is functional. The essentials:
(§1)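 MIC by standard agar method. Tested against Candida albicans, Fusarium oxysporum, Aspergillus flavus, Aspergillus niger and Cryptococcus neoformans. Dimethyl sulfoxide served as solvent control, and miconazole and fluconazole served as reference standards.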

Test [2] relates to Cryptococcus neoformans. Briefly: Antifungal activity against Cryptococcus neoformans assessed as appearance of macroscopically visible colonies after 48 and 72 hrs by standard agar dilution method. The format is functional. The method in brief: as §1
In general terms: In agar dilution the substance is mixed into plates at graded concentrations.

The test system of test [3] is Aspergillus flavus. Put plainly: Antifungal activity against Aspergillus flavus assessed as macroscopically visible colonies after 48 and 72 hrs by standard agar dilution method. In kind it is functional. The essentials:
as §1

In test [4] the test system is Aspergillus niger. Put plainly: Antifungal activity against Aspergillus niger assessed as macroscopically visible colonies after 48 and 72 hrs by standard agar dilution method. The format is functional. The essentials:
as §1

Test [5] concerns Fusarium oxysporum. Put plainly: Antifungal activity against Fusarium oxysporum assessed as macroscopically visible colonies after 48 and 72 hrs by standard agar dilution method. The format is functional. The method in brief: as §1
Test [6] has as its system Aspergillus niger. Briefly: Antifungal activity against Aspergillus niger assessed as macroscopically visible colonies upto 200 ug/ml after 48 and 72 hrs by standard agar dilution method. The format is functional, organism-based. The method in brief: as §1
The test system of test [7] is Cryptococcus neoformans. Briefly: Antifungal activity against Cryptococcus neoformans assessed as appearance of macroscopically visible colonies upto 200 ug/ml after 48 and 72 hrs by standard agar dilution method. The format is functional, organism-based. The method in brief:
as §1

Test [8] deals with Candida albicans. Put plainly: Antifungal activity against Candida albicans assessed as macroscopically visible colonies upto 200 ug/ml after 48 and 72 hrs by standard agar dilution method. In kind it is functional, organism-based. The method in brief: as §1

≈ marks a conversion by molar mass, not a printed value. Calls of active or inactive are those of the source. The rule behind the calls is not given here.

Consider `CS(=O)(=O)N1CCC(n2cc(-c3nnc(-c4ccccc4)o3)nn2)CC1`, for which the MIC (in general, the least concentration at which growth counts as inhibited) was 35 µg/mL (≈ 93.5 µM) in test [1]; 55 µg/mL (≈ 147 µM) in test [2]; 45 µg/mL (≈ 120 µM) in test [3]; 40 µg/mL (≈ 107 µM) in test [4]; 40 µg/mL (≈ 107 µM) in test [5].
For the compound `CN1CCC(n2cc(-c3nnc(-c4ccccc4)o3)nn2)CC1`, the MIC in test [1] came out at 70 µg/mL (≈ 226 µM); in test [2], 90 µg/mL (≈ 290 µM); in test [3], 60 µg/mL (≈ 193 µM); in test [4], 80 µg/mL (≈ 258 µM); in test [5], 70 µg/mL (≈ 226 µM).
Consider `CCN1CCC(n2cc(-c3nnc(-c4ccccc4)o3)nn2)CC1`, for which the MIC is 55 µg/mL (≈ 170 µM) in test [1]; 80 µg/mL (≈ 247 µM) in test [2]; 60 µg/mL (≈ 185 µM) in test [3]; 80 µg/mL (≈ 247 µM) in test [4]; 50 µg/mL (≈ 154 µM) in test [5].
As to `Cc1cccc(-c2nnc(-c3cn(C4CCN(C(=O)c5ccccc5)CC4)nn3)o2)c1`, the result in test [6], in test [7] and in test [8] was inactive. Further, the MIC in test [3] was 150 µg/mL (≈ 362 µM); in test [5], 100 µg/mL (≈ 241 µM).
For `c1ccc(-c2nnc(-c3cn(C4CCNCC4)nn3)o2)cc1`, the MIC in test [1] worked out at 80 µg/mL (≈ 270 µM); in test [2], 150 µg/mL (≈ 506 µM); in test [3], 90 µg/mL (≈ 304 µM); in test [4], 125 µg/mL (≈ 422 µM); in test [5], 85 µg/mL (≈ 287 µM).
On to `OC(Cn1cncn1)(Cn1cncn1)c1ccc(F)cc1F` [FLUCONAZOLE], for which the MIC in test [1] stood at 5 µg/mL (≈ 16.3 µM); in test [2], 5 µg/mL (≈ 16.3 µM); in test [3] it was 5 µg/mL (≈ 16.3 µM); in test [4], 10 µg/mL (≈ 32.7 µM); in test [5] it was 5 µg/mL (≈ 16.3 µM).
As to `Clc1ccc(COC(Cn2ccnc2)c2ccc(Cl)cc2Cl)c(Cl)c1` (stereo not given) [MICONAZOLE], the MIC in test [1] worked out at 25 µg/mL (≈ 60.1 µM); in test [2], 25 µg/mL (≈ 60.1 µM); in test [3] it was 12.5 µg/mL (≈ 30 µM); in test [4], 12.5 µg/mL (≈ 30 µM); in test [5] it was 25 µg/mL (≈ 60.1 µM).
As for `CC(=O)N1CCC(n2cc(-c3nnc(-c4cccc(Cl)c4)o3)nn2)CC1`, in test [7], the result was inactive. Besides, the MIC is 35 µg/mL (≈ 93.9 µM) in test [1], 20 µg/mL (≈ 53.6 µM) in test [3], 25 µg/mL (≈ 67.1 µM) in test [4] and 30 µg/mL (≈ 80.5 µM) in test [5].
Turning to `CS(=O)(=O)N1CCC(n2cc(-c3nnc(-c4cccc(O)c4)o3)nn2)CC1`, the MIC in test [1] is 30 µg/mL (≈ 76.8 µM); in test [2], 100 µg/mL (≈ 256 µM); in test [3], 15 µg/mL (≈ 38.4 µM); in test [4], 15 µg/mL (≈ 38.4 µM); in test [5], 25 µg/mL (≈ 64 µM).
As to `CC(=O)N1CCC(n2cc(-c3nnc(-c4cccc(C)c4)o3)nn2)CC1`, in test [7], the result was inactive. For the same compound, the MIC in test [1] came out at 45 µg/mL (≈ 128 µM); in test [3], 35 µg/mL (≈ 99.3 µM); in test [4], 40 µg/mL (≈ 114 µM); in test [5] it was 40 µg/mL (≈ 114 µM).
Regarding `CCN1CCC(n2cc(-c3nnc(-c4cccc(OC)c4)o3)nn2)CC1`, the MIC in test [1] was 50 µg/mL (≈ 141 µM); in test [2], 100 µg/mL (≈ 282 µM); in test [3], 50 µg/mL (≈ 141 µM); in test [4] it was 75 µg/mL (≈ 212 µM); in test [5], 60 µg/mL (≈ 169 µM).
Regarding `CCN1CCC(n2cc(-c3nnc(-c4cccc(Cl)c4)o3)nn2)CC1`, the MIC is 40 µg/mL (≈ 111 µM) in test [1]; 50 µg/mL (≈ 139 µM) in test [2]; 25 µg/mL (≈ 69.7 µM) in test [3]; 50 µg/mL (≈ 139 µM) in test [4]; 35 µg/mL (≈ 97.5 µM) in test [5].
Turning to `CS(=O)(=O)N1CCC(n2cc(-c3nnc(-c4cccc([N+](=O)[O-])c4)o3)nn2)CC1`, the MIC was 40 µg/mL (≈ 95.4 µM) in test [1]; 90 µg/mL (≈ 215 µM) in test [2]; 50 µg/mL (≈ 119 µM) in test [3]; 70 µg/mL (≈ 167 µM) in test [4]; 55 µg/mL (≈ 131 µM) in test [5].
Consider `CC(C)(C)OC(=O)N1CCC(n2cc(-c3nnc(-c4ccccc4)o3)nn2)CC1`, for which the result in test [7] was inactive. Also, the MIC worked out at 100 µg/mL (≈ 252 µM) in test [1], 100 µg/mL (≈ 252 µM) in test [3], 150 µg/mL (≈ 378 µM) in test [4] and 125 µg/mL (≈ 315 µM) in test [5].
Regarding `O=C(c1ccc(Cl)cc1)N1CCC(n2cc(-c3nnc(-c4ccccc4)o3)nn2)CC1`, in test [7], the outcome was inactive. In addition, the MIC in test [1] came out at 150 µg/mL (≈ 345 µM); in test [3] it was 90 µg/mL (≈ 207 µM); in test [4], 100 µg/mL (≈ 230 µM); in test [5] it was 90 µg/mL (≈ 207 µM).
With `CCN1CCC(n2cc(-c3nnc(-c4cccc(O)c4)o3)nn2)CC1`, the MIC stood at 35 µg/mL (≈ 103 µM) in test [1]; 60 µg/mL (≈ 176 µM) in test [2]; 20 µg/mL (≈ 58.8 µM) in test [3]; 20 µg/mL (≈ 58.8 µM) in test [4]; 35 µg/mL (≈ 103 µM) in test [5].
Consider `CN1CCC(n2cc(-c3nnc(-c4cccc(Cl)c4)o3)nn2)CC1`, for which the MIC in test [1] was 55 µg/mL (≈ 160 µM); in test [2], 150 µg/mL (≈ 435 µM); in test [3], 40 µg/mL (≈ 116 µM); in test [4] it was 45 µg/mL (≈ 131 µM); in test [5] it was 50 µg/mL (≈ 145 µM).
Consider `COc1cccc(-c2nnc(-c3cn(C4CCN(C)CC4)nn3)o2)c1`, for which the MIC in test [1] came out at 60 µg/mL (≈ 176 µM); in test [2], 80 µg/mL (≈ 235 µM); in test [3] it was 50 µg/mL (≈ 147 µM); in test [4], 70 µg/mL (≈ 206 µM); in test [5] it was 65 µg/mL (≈ 191 µM).
Taken in the same sequence, the figures for `CS(=O)(=O)N1CCC(n2cc(-c3nnc(-c4cccc(Cl)c4)o3)nn2)CC1` were 25 µg/mL (≈ 61.1 µM), 50 µg/mL (≈ 122 µM), 15 µg/mL (≈ 36.7 µM), 20 µg/mL (≈ 48.9 µM) and 25 µg/mL (≈ 61.1 µM).
In the case of `O=C(c1ccccc1)N1CCC(n2cc(-c3nnc(-c4ccccc4)o3)nn2)CC1`, the result in test [7] and in test [8] was inactive. The values for the MIC in test [3], in test [4] and in test [5] were 150 µg/mL (≈ 375 µM), 175 µg/mL (≈ 437 µM) and 100 µg/mL (≈ 250 µM), respectively.
Take `CN1CCC(n2cc(-c3nnc(-c4cccc(O)c4)o3)nn2)CC1`: the outcome in test [7] was inactive. The MIC was 40 µg/mL (≈ 123 µM) in test [1], 25 µg/mL (≈ 76.6 µM) in test [3], 35 µg/mL (≈ 107 µM) in test [4] and 35 µg/mL (≈ 107 µM) in test [5].

The values above are taken from ChEMBL document CHEMBL1641426, “Microwave assisted one pot synthesis of some novel 2,5-disubstituted 1,3,4-oxadiazoles as antifungal agents” (2011).
